Key:
[1] = system: MOLT-4 cells; test: MOLT-4 cell viability; assay type: cell-based; conditions: for IC50: Homo sapiens, MOLT-4, 48 h, read-out: IC50 (MOLT-4 cells)
Summary of the method: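 MOLT-4 (T-ALL) cells, STR-profiled and mycoplasma-negative, were kept at 37 °C in 5% CO2. Between […] and 1 × 10^5 suspension cells were seeded per well and exposed to test compound for 48 h or 72 h. Viability was read with tetrazolium MTS reagent, and IC50 values were calculated from the viability data.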

[2] = system: NCI-H146 cells; conditions: read-out: IC50 (NCI-H146 cells); NCI-H146 SCLC cells; earlier work; cited from earlier work
[3] = system: SCLC cell lines; test: Viability of a panel of SCLC cell lines; assay type: cell-based; conditions: 72 h
Summary of the method: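 SCLC lines came from the NCI-Navy Medical Oncology supply, with H146 from ATCC. Stocks were STR-profiled and mycoplasma-negative, kept at 37 °C and 5% CO2.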

[4] = target: T1, Bcl-xL (Homo sapiens, UniProt Q07817); test: Bcl-xL levels in human platelets; assay type: cell-based; conditions: 48 h
[5] = system: human platelets; test: Human platelet viability assay; assay type: cell-based
[6] = system: platelets; test: In vivo platelet toxicity assay; conditions: single dose 1.5 mg kg−1, i.p., mice
[7] = target: T1, Bcl-xL; test: Bcl-xL degradation in MOLT-4 cells; assay type: cell-based
Summary of the method: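 MOLT-4 cells (RPMI 1640, 10% FBS, 1% penicillin–streptomycin, 37 °C, 5% CO2) were treated for 16 h across a concentration series, or at 100 nM over a time course. Where stated, cells had 1 μM MG-132 pretreatment for 2 h. Lysates were run on 4–20% Tris-glycine gels and blotted to PVDF, with ECL detection. Band densities were normalised to β-actin, three independent experiments, mean ± SD.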

[8] = system: MOLT-4 xenograft; test: MOLT-4 T-ALL xenograft mouse model; assay type: in vivo; conditions: 1.5 mg kg−1, Q4D, i.p., MOLT-4 xenograft mice
Summary of the method: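 MOLT-4 cells (5 × 10^6) in RPMI:Matrigel 1:1 were implanted s.c. in the right flank of 5-week-old CB-17 SCID mice. At mean tumour ~150 mm3, mice were randomised (n = 6 per group) to vehicle or 1.5 mg kg−1 i.p. every 4 days. The vehicle was 50% Phosal 50 PG, 45% Miglyol 810 N and 5% polysorbate 80. Calipers were used twice weekly, volume = (L × W2) × 0.5.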

[9] = system: PARP and caspase-3 cleavage; test: Western blot of cleaved PARP and cleaved caspase-3 in MOLT-4 cells; assay type: cell-based; conditions: 16 h
Summary of the method: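 MOLT-4 cells were treated for 16 h across a concentration series. Lysates were immunoblotted (4–20% Tris-glycine gels, PVDF, 5% milk/TBST block, primary antibody overnight at 4 °C, HRP secondary, ECL) for cleaved PARP and cleaved caspase-3. Full-length PARP was detected by stripping and reprobing the membrane. Bands were normalised to β-actin.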

T1 sequence (Q07817 whole entry): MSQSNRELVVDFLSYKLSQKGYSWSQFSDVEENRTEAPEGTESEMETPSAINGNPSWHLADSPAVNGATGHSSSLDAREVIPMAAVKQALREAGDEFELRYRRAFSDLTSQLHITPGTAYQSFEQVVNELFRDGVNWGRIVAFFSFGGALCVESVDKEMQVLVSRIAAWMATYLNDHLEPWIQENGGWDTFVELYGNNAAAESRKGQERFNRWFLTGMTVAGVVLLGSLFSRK

IC50 [1]	Compound	further results
59.7 nM	CC1(C)CCC(c2ccc(Cl)cc2)=C(CN2CCN(c3ccc(C(=O)NS(=O)(=O)c4ccc(N[C@H](CCNCCOCCOCCOCCNc5cccc6c5C(=O)N(C5CCC(=O)NC5=O)C6=O)CSc5ccccc5)c(S(=O)(=O)C(F)(F)F)c4)cc3)CC2)C1 (stereo partly shown) [1a]	
52.8 nM	CCN(CCOCCOCCOCCNc1cccc2c1C(=O)N(C1CCC(=O)NC1=O)C2=O)CC[C@H](CSc1ccccc1)Nc1ccc(S(=O)(=O)NC(=O)c2ccc(N3CCN(CC4=C(c5ccc(Cl)cc5)CCC(C)(C)C4)CC3)cc2)cc1S(=O)(=O)C(F)(F)F (stereo partly shown) [1b]	
297 nM	CC1(C)CCC(c2ccc(Cl)cc2)=C(CN2CCN(c3ccc(C(=O)NS(=O)(=O)c4ccc(N[C@H](CCN(CCOCCOCCOCCNc5cccc6c5C(=O)N(C5CCC(=O)NC5=O)C6=O)C5CC5)CSc5ccccc5)c(S(=O)(=O)C(F)(F)F)c4)cc3)CC2)C1 (stereo partly shown) [1d]	
330 nM	CC1(C)CCC(c2ccc(Cl)cc2)=C(CN2CCN(c3ccc(C(=O)NS(=O)(=O)c4ccc(N[C@H](CCN(CCOCCOCCOCCNc5cccc6c5C(=O)N(C5CCC(=O)NC5=O)C6=O)C5CCC5)CSc5ccccc5)c(S(=O)(=O)C(F)(F)F)c4)cc3)CC2)C1 (stereo partly shown) [1e]	
397 nM	CC1(C)CCC(c2ccc(Cl)cc2)=C(CN2CCN(c3ccc(C(=O)NS(=O)(=O)c4ccc(N[C@H](CCN(CCOCCOCCOCCNc5cccc6c5C(=O)N(C5CCC(=O)NC5=O)C6=O)C5COC5)CSc5ccccc5)c(S(=O)(=O)C(F)(F)F)c4)cc3)CC2)C1 (stereo partly shown) [1f]	
326 nM	CC1(C)CCC(c2ccc(Cl)cc2)=C(CN2CCN(c3ccc(C(=O)NS(=O)(=O)c4ccc(N[C@H](CCN(CCOCCOCCOCCNc5cccc6c5C(=O)N(C5CCC(=O)NC5=O)C6=O)CC5CCC5)CSc5ccccc5)c(S(=O)(=O)C(F)(F)F)c4)cc3)CC2)C1 (stereo partly shown) [1g]	
> 1000 nM	CC1(C)CCC(c2ccc(Cl)cc2)=C(CN2CCN(c3ccc(C(=O)NS(=O)(=O)c4ccc(N[C@H](CCN(CCOCCOCCOCCNc5cccc6c5C(=O)N(C5CCC(=O)NC5=O)C6=O)C5CCCCC5)CSc5ccccc5)c(S(=O)(=O)C(F)(F)F)c4)cc3)CC2)C1 (stereo partly shown) [1i]	
10.4 nM	CN(CCOCCOCCOCCOc1cccc2c1C(=O)N(C1CCC(=O)NC1=O)C2=O)CC[C@H](CSc1ccccc1)Nc1ccc(S(=O)(=O)NC(=O)c2ccc(N3CCN(CC4=C(c5ccc(Cl)cc5)CCC(C)(C)C4)CC3)cc2)cc1S(=O)(=O)C(F)(F)F (stereo partly shown) [2a]	
5.2 nM	CN(CCOCCOCCOCC#Cc1cccc2c1C(=O)N(C1CCC(=O)NC1=O)C2=O)CC[C@H](CSc1ccccc1)Nc1ccc(S(=O)(=O)NC(=O)c2ccc(N3CCN(CC4=C(c5ccc(Cl)cc5)CCC(C)(C)C4)CC3)cc2)cc1S(=O)(=O)C(F)(F)F (stereo partly shown) [2b]	fold increase in potency against MOLT-4 cells compared to 2a ([1]; vs 2a): 2 fold
6.2 nM	CN(CCOCCOCCOCCCc1cccc2c1C(=O)N(C1CCC(=O)NC1=O)C2=O)CC[C@H](CSc1ccccc1)Nc1ccc(S(=O)(=O)NC(=O)c2ccc(N3CCN(CC4=C(c5ccc(Cl)cc5)CCC(C)(C)C4)CC3)cc2)cc1S(=O)(=O)C(F)(F)F (stereo partly shown) [2c]	
10.6 nM	CN(CCOCCOCCN1CCN(c2cccc3c2C(=O)N(C2CCC(=O)NC2=O)C3=O)CC1)CC[C@H](CSc1ccccc1)Nc1ccc(S(=O)(=O)NC(=O)c2ccc(N3CCN(CC4=C(c5ccc(Cl)cc5)CCC(C)(C)C4)CC3)cc2)cc1S(=O)(=O)C(F)(F)F (stereo partly shown) [2d]	fold weaker cellular activity than 2b ([1]; vs 2b, MOLT-4 cells): 2 fold
36.1 nM	CN(CCOCCOCCN1CCC(C#Cc2cccc3c2C(=O)N(C2CCC(=O)NC2=O)C3=O)CC1)CC[C@H](CSc1ccccc1)Nc1ccc(S(=O)(=O)NC(=O)c2ccc(N3CCN(CC4=C(c5ccc(Cl)cc5)CCC(C)(C)C4)CC3)cc2)cc1S(=O)(=O)C(F)(F)F (stereo partly shown) [2e]	fold reduced activity compared to 2d ([1]; vs 2d, MOLT-4 cells): ~4 fold
45.5 nM	CN(CCOCCOCCN1CCC(CCc2cccc3c2C(=O)N(C2CCC(=O)NC2=O)C3=O)CC1)CC[C@H](CSc1ccccc1)Nc1ccc(S(=O)(=O)NC(=O)c2ccc(N3CCN(CC4=C(c5ccc(Cl)cc5)CCC(C)(C)C4)CC3)cc2)cc1S(=O)(=O)C(F)(F)F (stereo partly shown) [2f]	
14.3 nM	CN(CCOCCOCCOCC#Cc1ccc2c(c1)C(=O)N(C1CCC(=O)NC1=O)C2=O)CC[C@H](CSc1ccccc1)Nc1ccc(S(=O)(=O)NC(=O)c2ccc(N3CCN(CC4=C(c5ccc(Cl)cc5)CCC(C)(C)C4)CC3)cc2)cc1S(=O)(=O)C(F)(F)F (stereo partly shown) [3a]	fold reduced potency against MOLT-4 cells compared to 2b ([1]; vs C4-substituted 2b): ~3 fold
4.3 nM	CN(CCOCCOCCOCCCc1ccc2c(c1)C(=O)N(C1CCC(=O)NC1=O)C2=O)CC[C@H](CSc1ccccc1)Nc1ccc(S(=O)(=O)NC(=O)c2ccc(N3CCN(CC4=C(c5ccc(Cl)cc5)CCC(C)(C)C4)CC3)cc2)cc1S(=O)(=O)C(F)(F)F (stereo partly shown) [3b]	
4.1 nM	CN(CCOCCOCCOCC#Cc1cccc2c1CN(C1CCC(=O)NC1=O)C2=O)CC[C@H](CSc1ccccc1)Nc1ccc(S(=O)(=O)NC(=O)c2ccc(N3CCN(CC4=C(c5ccc(Cl)cc5)CCC(C)(C)C4)CC3)cc2)cc1S(=O)(=O)C(F)(F)F (stereo partly shown) [4a]	
4.5 nM	CN(CCOCCOCCOCCCc1cccc2c1CN(C1CCC(=O)NC1=O)C2=O)CC[C@H](CSc1ccccc1)Nc1ccc(S(=O)(=O)NC(=O)c2ccc(N3CCN(CC4=C(c5ccc(Cl)cc5)CCC(C)(C)C4)CC3)cc2)cc1S(=O)(=O)C(F)(F)F (stereo partly shown) [4b]	
2.1 nM	CN(CCOCCOCCOCC#Cc1ccc2c(c1)CN(C1CCC(=O)NC1=O)C2=O)CC[C@H](CSc1ccccc1)Nc1ccc(S(=O)(=O)NC(=O)c2ccc(N3CCN(CC4=C(c5ccc(Cl)cc5)CCC(C)(C)C4)CC3)cc2)cc1S(=O)(=O)C(F)(F)F (stereo partly shown) [5a]	
202 nM	CC1(C)CCC(c2ccc(Cl)cc2)=C(CN2CCN(c3ccc(C(=O)NS(=O)(=O)c4ccc(N[C@H](CCN5CCOCC5)CSc5ccccc5)c(S(=O)(=O)C(F)(F)F)c4)cc3)CC2)C1 [ABT-263, navitoclax, reference compound]	
	Cc1ncsc1-c1ccc([C@H](C)NC(=O)[C@@H]2C[C@@H](O)CN2C(=O)[C@@H](NC(=O)CCCCCC(=O)N2CCN(CC[C@H](CSc3ccccc3)Nc3ccc(S(=O)(=O)NC(=O)c4ccc(N5CCN(CC6=C(c7ccc(Cl)cc7)CCC(C)(C)C6)CC5)cc4)cc3S(=O)(=O)C(F)(F)F)CC2)C(C)(C)C)cc1 [DT2216]	IC50 [2]: 278 nM
1.3 nM	CN(CCOCCOCCOCCCc1ccc2c(c1)CN(C1CCC(=O)NC1=O)C2=O)CC[C@H](CSc1ccccc1)Nc1ccc(S(=O)(=O)NC(=O)c2ccc(N3CCN(CC4=C(c5ccc(Cl)cc5)CCC(C)(C)C4)CC3)cc2)cc1S(=O)(=O)C(F)(F)F (stereo partly shown) [PZ671]	fold improved cellular activity against MOLT-4 cells compared to XZ739 ([1]; vs XZ739, listed as 5b): 8 fold; cell killing potency in SCLC cell lines compared to XZ739 [3]: more potent than XZ739; concentration at which Bcl-xL is degraded in human platelets [4]: above 1 μM; selectivity for MOLT-4 cells over platelets [5]: 25 fold; fold decrease in selectivity for MOLT-4 cells over platelets compared to XZ739 ([5]; vs XZ739): ~5 fold; platelet count recovery [6]: rapid recovery observed from the second day onward; time to almost complete Bcl-xL degradation ([7]; MOLT-4 cells, 100 nM): 4 h; time to significantly reduced Bcl-xL protein levels ([7]; MOLT-4 cells, 100 nM): ≤ 2 h; Bcl-xL degradation after proteasome inhibitor pretreatment ([7]; MOLT-4 cells, pretreatment with 1 μM MG-132 for 2 h): blocked; fold enhanced degradation potency against Bcl-xL compared to XZ739 ([7]; vs XZ739, MOLT-4 cells): ~6 fold; tumor growth [8]: markedly suppressed the tumor growth; PARP and caspase-3 cleavage [9]: dose-dependently increased
